In paper PMC5644278 (Alzheimer's & Dementia : Translational Research & Clinical …, 2016):

How the values were obtained:
[1] = Pharmacokinetics of Gln-1062 in female Wistar rats; format: in vivo
[2] = system: Wistar rats; assay: 28-day intranasal toxicity study; format: in vivo
[3] = Plasma pharmacokinetics after single intranasal dose of Gln-1062; format: in vivo, human; conditions: over the Gln-1062 intranasal dose levels
[4] = system: healthy male subjects; assay: Treatment emergent adverse events, single dose study; format: in vivo, human; conditions: for Any event (treatment emerging adverse events) / Headache / Nasal discomfort / Rhinorrhea / Sneezing / Cold sweat or hyperhidrosis / Nausea / Vomiting / Diarrhea: number of subjects, percentage in parentheses
[5] = system: healthy male subjects; assay: Adaptive tracking; format: in vivo, human
Summary of the method: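 Healthy males got one intranasal spray dose in a double-dummy design with oral capsules: 11 mg for young subjects, 22 or 33 mg for elderly subjects, 6 per dose, with age-matched nasal placebo. NeuroCart tests were run twice before dosing, then at 1, 2, 3, 4, 5, 6, 8 and 10 h after, in a quiet room, one subject per session. Analysis was mixed-model ANOVA: treatment, time and treatment×time fixed, subject random, baseline as covariate.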

[6] = system: healthy male subjects; assay: Visual verbal learning test; format: in vivo, human
[7] = system: healthy male subjects; assay: Face encoding and recognition task, single dose; format: in vivo, human
Summary of the method: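 Single intranasal dose in a double-dummy design (11 mg young males; 22 or 33 mg elderly males; 6 per dose) or nasal placebo. The face encoding and recognition task was done before dosing and 1 h 45 min after the nasal dose, in a quiet room, one subject per session. Each active group was compared with age-matched placebo by mixed-model ANOVA.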

[8] = system: healthy male subjects; assay: Pharmaco-electroencephalography, single dose; format: in vivo, human
[9] = system: healthy male subjects; assay: Eye movements; format: in vivo, human
[10] = system: healthy male subjects; assay: VAS nausea, single dose; format: in vivo, human; conditions: healthy elderly males
[11] = system: healthy male subjects; assay: Nasal examination; format: in vivo, human; conditions: Gln-1062 44-mg group
Summary of the method: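 Nasal examination at screening, during the study period after one intranasal dose (44 mg; healthy elderly males, 6 active per cohort, double-dummy with oral capsules), and at follow-up about 1 week after dosing.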

[12] = Gln-1062 5.5 mg, healthy young males
[13] = Gln-1062 5.5 mg, healthy young subjects
[14] = Gln-1062 11 mg, healthy young males
[15] = Gln-1062 11 mg, healthy young subjects
[16] = Gln-1062 22 mg, healthy elderly males
[17] = Gln-1062 22 mg, healthy elderly subjects
[18] = Gln-1062 33 mg, healthy elderly males
[19] = Gln-1062 33 mg, healthy elderly subjects
[20] = Gln-1062 44 mg, healthy elderly males
[21] = Gln-1062 44 mg, healthy elderly subjects
[22] = Gln-1062 5.5 mg vs Placebo, healthy young males
[23] = Gln-1062 11 mg vs Placebo, healthy young males
[24] = Gln-1062 22 mg vs Placebo, healthy elderly males
[25] = Gln-1062 33 mg vs Placebo, healthy elderly males
[26] = Gln-1062 44 mg vs Placebo, healthy elderly males
[27] = donepezil 10 mg oral, healthy elderly males
[28] = donepezil 10 mg oral, healthy elderly subjects

COc1ccc2c3c1O[C@H]1C[C@@H](OC(=O)c4ccccc4)C=C[C@@]31CCN(C)C2 [Gln-1062]
Brain-to-blood ratio (AUClast brain / AUClast blood) ([1]; 5.0 mg/kg Gln-1062 IN): 8.1
Brain-to-blood ratio (AUClast brain / AUClast blood) ([1]; 5.0 mg/kg Gln-1062 IV): 18.40
Brain-to-blood ratio (AUClast brain / AUClast blood) ([1]; 20.0 mg/kg Gln-1062 IN): 10.2
AUClast ([1]; blood, 5.0 mg/kg Gln-1062 IV): 528 ng·h/mL
Cmax ([1]; blood, 5.0 mg/kg Gln-1062 IV): 650 ng/mL
AUClast ([1]; brain, 5.0 mg/kg Gln-1062 IV): 9717 ng·h/g
human equivalent dose ([2]; estimated from the rat NOAEL): 48 mg
NOAEL ([2]; intranasal, 28-day, Wistar rats): 5 mg/kg
Tmax [3]: 15 to 45 min
half-life [3]: 66 to 168 min
Any event (treatment emerging adverse events) [4, 12]: 6 (100)
Headache [4, 12]: 2 (33.3)
Nasal discomfort [4, 12]: 6 (100)
Rhinorrhea [4, 12]: 2 (33.3)
Sneezing [4, 12]: 1 (16.7)
Diarrhea, incidence [4, 13]: did not occur
Vomiting, incidence [4, 13]: did not occur
Cold sweat or hyperhidrosis, incidence ([4]; Gln-1062 11 mg): 16.7%
Nausea, incidence [4, 14]: 16.7%
Any event (treatment emerging adverse events) [4, 14]: 6 (100)
Cold sweat or hyperhidrosis [4, 14]: 1 (16.7)
Headache [4, 14]: 2 (33.3)
Nasal discomfort [4, 14]: 6 (100)
Nausea [4, 14]: 1 (16.7)
Rhinorrhea [4, 14]: 4 (66.7)
Sneezing [4, 14]: 1 (16.7)
Vomiting [4, 14]: 1 (16.7)
Diarrhea, incidence [4, 15]: did not occur
Vomiting, incidence [4, 15]: 16.7%
Nausea, incidence [4, 16]: 16.7%
Any event (treatment emerging adverse events) [4, 16]: 5 (83.3)
Diarrhea [4, 16]: 1 (16.7)
Headache [4, 16]: 3 (50)
Nasal discomfort [4, 16]: 4 (66.7)
Nausea [4, 16]: 1 (16.7)
Rhinorrhea [4, 16]: 2 (33.3)
Sneezing [4, 16]: 1 (16.7)
Diarrhea, incidence [4, 17]: 16.7%
Vomiting, incidence [4, 17]: did not occur at all
Any event (treatment emerging adverse events) [4, 18]: 5 (83.3)
Diarrhea [4, 18]: 1 (16.7)
Headache [4, 18]: 2 (33.3)
Nasal discomfort [4, 18]: 4 (66.7)
Nausea [4, 18]: 3 (50)
Rhinorrhea [4, 18]: 1 (16.7)
Sneezing [4, 18]: 1 (16.7)
Vomiting [4, 18]: 2 (33.3)
Diarrhea, incidence [4, 19]: 16.7%
Vomiting, incidence [4, 19]: 33.3%
Cold sweat or hyperhidrosis, incidence ([4]; Gln-1062 44 mg): 50%
Any event (treatment emerging adverse events) [4, 20]: 5 (83.3)
Cold sweat or hyperhidrosis [4, 20]: 3 (50)
Diarrhea [4, 20]: 1 (16.7)
Nasal discomfort [4, 20]: 3 (50)
Nausea [4, 20]: 3 (50)
Rhinorrhea [4, 20]: 3 (50)
Sneezing [4, 20]: 3 (50)
Vomiting [4, 20]: 2 (33.3)
Diarrhea, incidence [4, 21]: 16.7%
Vomiting, incidence [4, 21]: 33.3%
Nausea, incidence ([4]; Gln-1062 at the highest dose levels (n = 3)): 50%
single dose levels safe and well tolerated ([4]; intranasal single dose): up to 33 mg
Adaptive tracking [5, 22]: 1.96 (−0.88 to 4.80) P = .1581%
Adaptive tracking [5, 23]: 3.47 (0.52 to 6.42) P = .0247%
Adaptive tracking [5, 24]: 0.64 (−1.06 to 2.35) P = .4474%
Adaptive tracking [5, 25]: 1.79 (0.07 to 3.52) P = .0424%
Adaptive tracking [5, 26]: 0.74 (−0.99 to 2.48) P = .3887%
VVLT: delayed word recall (correct) [6, 22]: 3.42 (−2.62 to 9.45) P = .2431
VVLT: immediate word recall trial 1 (Word recall correct 1) [6, 22]: 3.42 (−0.73 to 7.56) P = .0984
VVLT: immediate word recall trial 2 (Word recall correct 2) [6, 22]: 3.17 (−1.93 to 8.26) P = .2025
VVLT: immediate word recall trial 3 (Word recall correct 3) [6, 22]: 5.00 (−0.58 to 10.58) P = .0749
VVLT: word recognition (Delayed word recognition correct) [6, 22]: −0.15 (−8.05 to 7.75) P = .9674
VVLT: delayed word recall (correct) [6, 23]: 3.25 (−2.79 to 9.29) P = .2657
VVLT: immediate word recall trial 1 (Word recall correct 1) [6, 23]: 3.92 (−0.23 to 8.06) P = .0621
VVLT: immediate word recall trial 2 (Word recall correct 2) [6, 23]: 1.83 (−3.26 to 6.93) P = .4510
VVLT: immediate word recall trial 3 (Word recall correct 3) [6, 23]: 3.00 (−2.58 to 8.58) P = .2662
VVLT: word recognition (Delayed word recognition correct) [6, 23]: 1.45 (−6.45 to 9.35) P = .6939
VVLT: delayed word recall (correct) [6, 24]: −0.33 (−3.58 to 2.91) P = .8354
VVLT: immediate word recall trial 1 (Word recall correct 1) [6, 24]: 2.67 (0.17 to 5.16) P = .0367
VVLT: immediate word recall trial 2 (Word recall correct 2) [6, 24]: 3.50 (0.33 to 6.67) P = .0315
VVLT: immediate word recall trial 3 (Word recall correct 3) [6, 24]: 0.67 (−3.23 to 4.56) P = .7302
VVLT: word recognition (Delayed word recognition correct) [6, 24]: 0.87 (−4.09 to 5.82) P = .7231
VVLT: delayed word recall (correct) [6, 25]: −0.00 (−3.63 to 3.63) P = 1.0000
VVLT: immediate word recall trial 1 (Word recall correct 1) [6, 25]: 1.97 (−0.65 to 4.58) P = .1355
VVLT: immediate word recall trial 2 (Word recall correct 2) [6, 25]: 1.77 (−1.56 to 5.09) P = .2880
VVLT: immediate word recall trial 3 (Word recall correct 3) [6, 25]: 0.60 (−3.49 to 4.69) P = .7672
VVLT: word recognition (Delayed word recognition correct) [6, 25]: −0.67 (−6.45 to 5.12) P = .8153
VVLT: delayed word recall (correct) [6, 26]: −1.00 (−4.63 to 2.63) P = .5780
VVLT: immediate word recall trial 1 (Word recall correct 1) [6, 26]: 2.57 (−0.05 to 5.18) P = .0541
VVLT: immediate word recall trial 2 (Word recall correct 2) [6, 26]: 1.77 (−1.56 to 5.09) P = .2880
VVLT: immediate word recall trial 3 (Word recall correct 3) [6, 26]: 1.00 (−3.09 to 5.09) P = .6222
VVLT: word recognition (Delayed word recognition correct) [6, 26]: 2.17 (−3.11 to 7.45) P = .4083
Face: number correct [7, 22]: −0.77 (−4.17 to 2.64) P = .6332
Face: number correct [7, 23]: 4.54 (1.22 to 7.87) P = .0116
Face: number correct [7, 24]: −2.58 (−7.22 to 2.06) P = .2642
Face: number correct [7, 25]: −0.54 (.5.15 to 4.08) P = .8135
Face: number correct [7, 26]: −1.63 (−6.30 to 3.05) P = .4822
EEG Alpha Fz-Cz (uV) [8, 22]: −13.2% (−30.5% to 8.5%) P = .1914
EEG Alpha Pz-Oz (uV) [8, 22]: −8.9% (−23.8% to 8.9%) P = .2782
EEG Alpha Fz-Cz (uV) [8, 23]: −0.8% (−19.5% to 22.1%) P = .9310
EEG Alpha Pz-Oz (uV) [8, 23]: −13.1% (−27.2% to 3.7%) P = .1086
EEG Alpha Fz-Cz (uV) [8, 24]: 7.8% (−7.0% to 25.1%) P = .3088
EEG Alpha Pz-Oz (uV) [8, 24]: 13.8% (−5.4% to 36.9%) P = .1633
EEG Alpha Fz-Cz (uV) [8, 25]: 21.5% (4.8% to 40.8%) P = .0116
EEG Alpha Pz-Oz (uV) [8, 25]: 19.7% (−0.2% to 43.6%) P = .0530
EEG Alpha Fz-Cz (uV) [8, 26]: −10.1% (−24.2% to 6.6%) P = .2121
EEG Alpha Pz-Oz (uV) [8, 26]: 2.1% (−16.3% to 24.5%) P = .8306
Saccadic Inaccuracy [9, 22]: −1.56 (−2.77 to −0.35) P = .0157%
Saccadic Peak Velocity [9, 22]: 9.90 (−17.50 to 37.30) P = .4465 deg/sec
Saccadic Inaccuracy [9, 23]: −1.78 (−3.03 to −0.54) P = .0088%
Saccadic Peak Velocity [9, 23]: 8.32 (−18.32 to 34.95) P = .5097 deg/sec
Saccadic Inaccuracy [9, 24]: 0.24 (−1.01 to 1.48) P = .7005%
Saccadic Peak Velocity [9, 24]: 26.92 (4.11 to 49.73) P = .0223 deg/sec
Saccadic Inaccuracy [9, 25]: 0.08 (−1.14 to 1.30) P = .8970%
Saccadic Peak Velocity [9, 25]: 0.92 (−21.84 to 23.68) P = .9349 deg/sec
Saccadic Inaccuracy [9, 26]: −0.22 (−1.57 to 1.12) P = .7363%
Saccadic Peak Velocity [9, 26]: 19.19 (−5.54 to 43.92) P = .1242 deg/sec
peak of nausea (VAS nausea), time after administration [10]: 4 h
subjects with dry white plaques in the nostrils [11]: three

COc1cc2c(cc1OC)C(=O)C(CC1CCN(Cc3ccccc3)CC1)C2 (stereo not drawn) [donepezil, reference compound]
Nausea, incidence [4, 27]: 16.7%
Diarrhea, incidence [4, 28]: 33.3%
Vomiting, incidence [4, 28]: 16.7%
adaptive tracking compared with placebo (in words) [5, 27]: improvement
